According to ChEMBL document CHEMBL1649438, “Activities of ceftobiprole and other cephalosporins against extracellular and intracellular (THP-1 macrophages and keratinocytes) forms of methicillin-susceptible and methicillin-resistant Staphylococcus aureus” (Antimicrob Agents Chemother, 2009):
≈ marks a conversion by molar mass, not a printed value.

What was measured:
Staphylococcus aureus [1] = assay: Bacteriostatic activity against Panton-valentine leucocidin-positive community-acquired methicillin-resistant Staphylococcus aureus N4042228 infected in human THP-1 cells assessed as change in bacterial count after 24 hrs at pH 5.5; format: functional
How it was run: (§1)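 THP-1 macrophages infected as described previously, with a postphagocytosis inoculum of 1.5 × 10⁶ to 3.0 × 10⁶ CFU/mg cell protein. Cells were exposed 24 h to increasing extracellular antibiotic concentrations. Response is the change in log10 CFU/mg protein from the inoculum (n = 3), fitted to a Hill function. E0 and Emax were extrapolated to infinitely low and high concentrations. EC50 and static concentration (graphical interpolation) are expressed as multiples of the broth MIC at pH 5.5 or 7.4.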

Staphylococcus aureus [2] = assay: Antimicrobial activity against methicillin-susceptible Staphylococcus aureus NRS52 infected in human THP-1 cells assessed as bacterial count per mg of cell protein at low extracellular compound concentration after 24 hrs; format: functional
How it was run: (§2)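 Human THP-1 macrophage-like cells were infected with S. aureus to a postphagocytosis inoculum of 1.5 × 10^6 to 3.0 × 10^6 CFU/mg cell protein. Cells were then exposed 24 h to increasing extracellular antibiotic concentrations. Response was the log10 CFU change per mg protein from the postphagocytosis inoculum, n = 3. A Hill function was fitted on log-transformed axes. E0 and Emax were extrapolated to infinitely low and high concentrations. Cs was read by graphical interpolation. Concentrations were expressed as multiples of the broth MIC at pH 5.5 or pH 7.4.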

Staphylococcus aureus [3] = assay: Ratio of MIC for beta-lactamase-negative methicillin-susceptible Staphylococcus aureus ATCC 25923 by microdilution method at pH 7.4 to ratio of MIC for beta-lactamase-negative methicillin-susceptible Staphylococcus aureus ATCC 25923 by microdilution method at pH 5.5; format: functional
How it was run: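 MICs were measured by broth microdilution, with the broth adjusted to pH 7.4 or pH 5.5 before inoculation. pH was confirmed at the end of the assay to within ±0.1 unit. The value is the fold decrease in MIC between pH 7.4 and pH 5.5.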

Staphylococcus aureus [4] = assay: Antimicrobial activity against hospital-acquired methicillin-resistant Staphylococcus aureus […] infected in human THP-1 cells assessed as change in bacterial count after 24 hrs; format: functional, organism-based; settings: THP-1, 24 h; how it was run: as §1
Staphylococcus aureus [5] = assay: Antimicrobial activity against Panton-valentine leucocidin-positive community-acquired methicillin-resistant Staphylococcus aureus N4042228 infected in human THP-1 cells assessed as bacterial count per mg of cell protein at high extracellular compound concentration after 24 hrs at pH 5.5; format: functional
How it was run: (§3)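 THP-1 human macrophages infected with S. aureus (postphagocytosis inoculum 1.5 × 10^6 to 3.0 × 10^6 CFU/mg cell protein), then incubated 24 h with increasing extracellular antibiotic concentrations. Change in log10 CFU/mg cell protein from the postphagocytosis inoculum, n = 3. Hill function fitted on log-transformed data. Low-concentration value (E0) and high-concentration value (Emax) are extrapolated. Where a pH is given, concentrations are expressed as multiples of the broth MIC at that pH.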

Staphylococcus aureus [6] = assay: Bacteriostatic activity against methicillin-susceptible Staphylococcus aureus ATCC 11632 infected in human THP-1 cells assessed as change in bacterial count after 24 hrs at pH 7.4; format: functional; how it was run: as §2
Staphylococcus aureus [7] = assay: Bacteriostatic activity against methicillin-resistant Staphylococcus aureus ATCC 33591 infected in human keratinocytes assessed as change in bacterial count after 24 hrs; format: functional
How it was run: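 Primary human skin keratinocytes were grown in defined keratinocyte serum-free medium, infected, then incubated 24 h with increasing extracellular drug concentrations. Response was the change in log10 CFU/mg cell protein versus the post-phagocytosis inoculum, fitted to a Hill equation with slope factor 1. Static concentration (mg/liter, total drug) was taken by graphical interpolation where CFU equalled the original inoculum.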

Staphylococcus aureus [8] = assay: Antimicrobial activity against Panton-valentine leucocidin-positive community-acquired methicillin-resistant Staphylococcus aureus NRS192 infected in human THP-1 cells assessed as bacterial count per mg of cell protein at low extracellular compound concentration after 24 hrs; format: functional; how it was run: as §3
Staphylococcus aureus [9] = assay: Antimicrobial activity against hospital-acquired vancomycin-intermediate Staphylococcus aureus NRS126 infected in human THP-1 cells assessed as bacterial count per mg of cell protein at low extracellular compound concentration after 24 hrs at pH 5.5; format: functional; how it was run: as §1
Staphylococcus aureus [10] = assay: Bacteriostatic activity against methicillin-susceptible Staphylococcus aureus NRS52 infected in human THP-1 cells assessed as change in bacterial count after 24 hrs at pH 7.4; format: functional; how it was run: as §2
Staphylococcus aureus [11] = assay: Antimicrobial activity against Panton-valentine leucocidin-positive community-acquired methicillin-resistant Staphylococcus aureus STA 228 infected in human THP-1 cells assessed as change in bacterial count after 24 hrs at pH 7.4; format: functional, organism-based; settings: STA 228, THP-1, 24 h; how it was run: as §3
Staphylococcus aureus [12] = assay: Antimicrobial activity against Panton-valentine leucocidin-positive community-acquired methicillin-resistant Staphylococcus aureus NRS192 infected in human THP-1 cells assessed as bacterial count per mg of cell protein at low extracellular compound concentration after 24 hrs at pH 7.4; format: functional; settings: pooled result: one value given for 6 cell lines, strains, targets or settings; how it was run: as §3
Staphylococcus aureus [13] = assay: Antimicrobial activity against hospital-acquired vancomycin-intermediate Staphylococcus aureus NRS126 infected in human THP-1 cells assessed as change in bacterial count after 24 hrs at pH 7.4; format: functional, organism-based; settings: NRS126, THP-1, 24 h; how it was run: as §1
Staphylococcus aureus [14] = assay: Antimicrobial activity against Panton-valentine leucocidin-positive community-acquired methicillin-resistant Staphylococcus aureus STA 44 infected in human THP-1 cells assessed as bacterial count per mg of cell protein at low extracellular compound concentration after 24 hrs; format: functional; how it was run: as §3
Staphylococcus aureus [15] = assay: Bacteriostatic activity against Panton-valentine leucocidin-positive community-acquired methicillin-resistant Staphylococcus aureus isolate MEH2225605 infected in human THP-1 cells assessed as change in bacterial count after 24 hrs at pH 5.5; format: functional; how it was run: as §1
Staphylococcus aureus [16] = assay: Antimicrobial activity against Panton-valentine leucocidin-positive community-acquired methicillin-resistant Staphylococcus aureus STA 44 infected in human THP-1 cells assessed as change in bacterial count after 24 hrs at pH 7.4; format: functional, organism-based; settings: STA 44, THP-1, 24 h; how it was run: as §3
Staphylococcus aureus [17] = assay: Antimicrobial activity against hospital-acquired vancomycin-intermediate Staphylococcus aureus NRS126 infected in human THP-1 cells assessed as change in bacterial count after 24 hrs; format: functional, organism-based; settings: NRS126, THP-1, 24 h; how it was run: as §1
Staphylococcus aureus [18] = assay: Antimicrobial activity against Panton-valentine leucocidin-positive community-acquired methicillin-resistant Staphylococcus aureus STA 228 infected in human THP-1 cells assessed as change in bacterial count after 24 hrs; format: functional, organism-based; settings: STA 228, THP-1, 24 h; how it was run: as §3
Staphylococcus aureus [19] = assay: Antimicrobial activity against hospital-acquired vancomycin-intermediate Staphylococcus aureus NRS18 infected in human THP-1 cells assessed as bacterial count per mg of cell protein at low extracellular compound concentration after 24 hrs at pH 5.5; format: functional; how it was run: as §2
Staphylococcus aureus [20] = assay: Antimicrobial activity against methicillin-susceptible Staphylococcus aureus […] infected in human THP-1 cells assessed as bacterial count per mg of cell protein at low extracellular compound concentration after 24 hrs at pH 7.4; format: functional; settings: pooled result: one value given for 6 cell lines, strains, targets or settings; how it was run: as §2
Staphylococcus aureus [21] = assay: Antimicrobial activity against hospital-acquired methicillin-resistant Staphylococcus aureus ATCC 33591 infected in human THP-1 cells assessed as bacterial count per mg of cell protein at high extracellular compound concentration after 24 hrs; format: functional; how it was run: as §3
Staphylococcus aureus [22] = assay: Antimicrobial activity against Panton-valentine leucocidin-positive community-acquired methicillin-resistant Staphylococcus aureus N4042228 infected in human THP-1 cells assessed as change in bacterial count after 24 hrs; format: functional, organism-based; settings: N4042228, THP-1, 24 h; how it was run: as §3

## Nc1nc(/C(=N/O)C(=O)N[C@@H]2C(=O)N3C(C(=O)O)=C(/C=C4\CCN([C@@H]5CCNC5)C4=O)CS[C@H]23)ns1 [CEFTOBIPROLE]
Staphylococcus aureus [1]
  Activity: 1.45 × MIC
Staphylococcus aureus [2]
  log10cfu: 2.89
Staphylococcus aureus [3]
  fold change (FC): 2
Staphylococcus aureus [4]
  EC50: 0.73 µg/mL (≈ 1.37 µM)
Staphylococcus aureus [5]
  log10cfu: -1.02
Staphylococcus aureus [6]
  Activity: 0.6 × MIC
Staphylococcus aureus [7]
  Activity: 1.95 mg/L
Staphylococcus aureus [8]
  log10cfu: 2.68
Staphylococcus aureus [9]
  log10cfu: 2.63
Staphylococcus aureus [10]
  Activity: 0.6 ×MIC
Staphylococcus aureus [11]
  EC50: 0.33 ×MIC
Staphylococcus aureus [12]
  log10cfu: 2.74
Staphylococcus aureus [13]
  EC50: 0.28 ×MIC
Staphylococcus aureus [14]
  log10cfu: 2.82
Staphylococcus aureus [15]
  Activity: 1.45 × MIC
Staphylococcus aureus [16]
  EC50: 0.33 ×MIC
Staphylococcus aureus [17]
  EC50: 0.23 µg/mL (≈ 0.43 µM)
Staphylococcus aureus [18]
  EC50: 0.88 µg/mL (≈ 1.65 µM)
Staphylococcus aureus [19]
  log10cfu: 2.63
Staphylococcus aureus [20]
  log10cfu: 3.06
Staphylococcus aureus [21]
  log10cfu: -0.78
Staphylococcus aureus [22]
  EC50: 0.07 µg/mL (≈ 0.131 µM)
